Tested on: U2OS
Experiment: Multiplex assay against U2OS
Format: toxicity, cell-based
Conditions: human
Outline: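 Hoechst33342, BioTracker Green Microtubule Cytoskeleton Dye, MitoTracker Red and Annexin V Alexa Fluor 680 were added to live cells at seeding, and imaging on a CQ1 microscope at 37°C and 5% CO2 followed compound addition. Gating by CellPathfinder machine learning separated cells into Hoechst high-intensity objects or normal cells, then normal cells into healthy, pyknosed or fragmented nuclei, then pyknosed cells into mitotic or apoptotic. Per cents of healthy-nucleus cells are reported for the tubulin, mitochondrial-mass and membrane-permeability phenotypes.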

[1] = 12 h, 1 µM, compound concentration 1 uM, replicate 1
[2] = 12 h, 1 µM, compound concentration 1 uM, replicate 2
[3] = 12 h, 10 µM, compound concentration 10 uM, replicate 1
[4] = 12 h, 10 µM, compound concentration 10 uM, replicate 2
[5] = 24 h, 1 µM, compound concentration 1 uM, replicate 1
[6] = 24 h, 1 µM, compound concentration 1 uM, replicate 2
[7] = 24 h, 10 µM, compound concentration 10 uM, replicate 1
[8] = 24 h, 10 µM, compound concentration 10 uM, replicate 2
[9] = 48 h, 1 µM, compound concentration 1 uM, replicate 1
[10] = 48 h, 1 µM, compound concentration 1 uM, replicate 2
[11] = 48 h, 10 µM, compound concentration 10 uM, replicate 1
[12] = 48 h, 10 µM, compound concentration 10 uM, replicate 2

SMILES: COc1cc(-n2cnc3cc(-c4ccc(Cl)cc4)sc3c2=O)ccc1OCCN1CCCC1
- Population Apoptotic (%) [1]: 45%
- Population Fragmented Nuclei (%) [1]: 12%
- Population Healthy Nuclei (%) [1]: 70%
- Population Hoechst High Intensity Objects (%) [1]: 9%
- Population Membrane Permeable-Phenotype (%) [1]: 9%
- Population Mitochondria Different-Phenotype (%) [1]: 63%
- Population Mitotic Cells (%) [1]: 54%
- Population Normal (%) [1]: 90%
- Population Pyknosed Nuclei (%) [1]: 16%
- Population Tubulin-Different-Phenotype (%) [1]: 65%
- Total Cell Count [1]: 157
- Population Apoptotic (%) [2]: 71%
- Population Fragmented Nuclei (%) [2]: 11%
- Population Healthy Nuclei (%) [2]: 77%
- Population Hoechst High Intensity Objects (%) [2]: 16%
- Population Membrane Permeable-Phenotype (%) [2]: 10%
- Population Mitochondria Different-Phenotype (%) [2]: 44%
- Population Mitotic Cells (%) [2]: 28%
- Population Normal (%) [2]: 84%
- Population Pyknosed Nuclei (%) [2]: 11%
- Population Tubulin-Different-Phenotype (%) [2]: 34%
- Total Cell Count [2]: 78
- Population Apoptotic (%) [3]: 72%
- Population Fragmented Nuclei (%) [3]: 32%
- Population Healthy Nuclei (%) [3]: 13%
- Population Hoechst High Intensity Objects (%) [3]: 10%
- Population Membrane Permeable-Phenotype (%) [3]: 61%
- Population Mitochondria Different-Phenotype (%) [3]: 100%
- Population Mitotic Cells (%) [3]: 27%
- Population Normal (%) [3]: 90%
- Population Pyknosed Nuclei (%) [3]: 54%
- Population Tubulin-Different-Phenotype (%) [3]: 100%
- Total Cell Count [3]: 144
- Population Apoptotic (%) [4]: 26%
- Population Fragmented Nuclei (%) [4]: 22%
- Population Healthy Nuclei (%) [4]: 57%
- Population Hoechst High Intensity Objects (%) [4]: 8%
- Population Membrane Permeable-Phenotype (%) [4]: 34%
- Population Mitochondria Different-Phenotype (%) [4]: 93%
- Population Mitotic Cells (%) [4]: 73%
- Population Normal (%) [4]: 91%
- Population Pyknosed Nuclei (%) [4]: 19%
- Population Tubulin-Different-Phenotype (%) [4]: 97%
- Total Cell Count [4]: 75
- Population Apoptotic (%) [5]: 56%
- Population Fragmented Nuclei (%) [5]: 6%
- Population Healthy Nuclei (%) [5]: 76%
- Population Hoechst High Intensity Objects (%) [5]: 6%
- Population Membrane Permeable-Phenotype (%) [5]: 8%
- Population Mitochondria Different-Phenotype (%) [5]: 45%
- Population Mitotic Cells (%) [5]: 43%
- Population Normal (%) [5]: 93%
- Population Pyknosed Nuclei (%) [5]: 16%
- Population Tubulin-Different-Phenotype (%) [5]: 42%
- Total Cell Count [5]: 175
- Population Apoptotic (%) [6]: 62%
- Population Fragmented Nuclei (%) [6]: 16%
- Population Healthy Nuclei (%) [6]: 71%
- Population Hoechst High Intensity Objects (%) [6]: 10%
- Population Membrane Permeable-Phenotype (%) [6]: 6%
- Population Mitochondria Different-Phenotype (%) [6]: 25%
- Population Mitotic Cells (%) [6]: 37%
- Population Normal (%) [6]: 89%
- Population Pyknosed Nuclei (%) [6]: 12%
- Population Tubulin-Different-Phenotype (%) [6]: 21%
- Total Cell Count [6]: 83
- Population Apoptotic (%) [7]: 95%
- Population Fragmented Nuclei (%) [7]: 48%
- Population Healthy Nuclei (%) [7]: 3%
- Population Hoechst High Intensity Objects (%) [7]: 11%
- Population Membrane Permeable-Phenotype (%) [7]: 100%
- Population Mitochondria Different-Phenotype (%) [7]: 100%
- Population Mitotic Cells (%) [7]: 4%
- Population Normal (%) [7]: 88%
- Population Pyknosed Nuclei (%) [7]: 47%
- Population Tubulin-Different-Phenotype (%) [7]: 100%
- Total Cell Count [7]: 147
- Population Apoptotic (%) [8]: 47%
- Population Fragmented Nuclei (%) [8]: 24%
- Population Healthy Nuclei (%) [8]: 52%
- Population Hoechst High Intensity Objects (%) [8]: 14%
- Population Membrane Permeable-Phenotype (%) [8]: 42%
- Population Mitochondria Different-Phenotype (%) [8]: 89%
- Population Mitotic Cells (%) [8]: 52%
- Population Normal (%) [8]: 85%
- Population Pyknosed Nuclei (%) [8]: 23%
- Population Tubulin-Different-Phenotype (%) [8]: 81%
- Total Cell Count [8]: 74
- Population Apoptotic (%) [9]: 59%
- Population Fragmented Nuclei (%) [9]: 10%
- Population Hoechst High Intensity Objects (%) [9]: 3%
- Population Membrane Permeable-Phenotype (%) [9]: 7%
- Population Mitochondria Different-Phenotype (%) [9]: 28%
- Population Mitotic Cells (%) [9]: 40%
- Population Normal (%) [9]: 96%
- Population Pyknosed Nuclei (%) [9]: 14%
- Population Tubulin-Different-Phenotype (%) [9]: 31%
- Total Cell Count [9]: 187
- Population Apoptotic (%) [10]: 63%
- Population Fragmented Nuclei (%) [10]: 12%
- Population Healthy Nuclei (%) [10]: 74%
- Population Hoechst High Intensity Objects (%) [10]: 5%
- Population Membrane Permeable-Phenotype (%) [10]: 21%
- Population Mitochondria Different-Phenotype (%) [10]: 31%
- Population Mitotic Cells (%) [10]: 36%
- Population Normal (%) [10]: 94%
- Population Pyknosed Nuclei (%) [10]: 13%
- Population Tubulin-Different-Phenotype (%) [10]: 19%
- Total Cell Count [10]: 79
- Population Apoptotic (%) [11]: 97%
- Population Fragmented Nuclei (%) [11]: 33%
- Population Healthy Nuclei (%) [11]: 7%
- Population Hoechst High Intensity Objects (%) [11]: 20%
- Population Membrane Permeable-Phenotype (%) [11]: 88%
- Population Mitochondria Different-Phenotype (%) [11]: 100%
- Population Mitotic Cells (%) [11]: 2%
- Population Normal (%) [11]: 79%
- Population Pyknosed Nuclei (%) [11]: 59%
- Population Tubulin-Different-Phenotype (%) [11]: 100%
- Total Cell Count [11]: 189
- Population Apoptotic (%) [12]: 53%
- Population Fragmented Nuclei (%) [12]: 25%
- Population Healthy Nuclei (%) [12]: 59%
- Population Hoechst High Intensity Objects (%) [12]: 5%
- Population Membrane Permeable-Phenotype (%) [12]: 56%
- Population Mitochondria Different-Phenotype (%) [12]: 96%
- Population Mitotic Cells (%) [12]: 46%
- Population Normal (%) [12]: 94%
- Population Pyknosed Nuclei (%) [12]: 15%
- Population Tubulin-Different-Phenotype (%) [12]: 96%
- Total Cell Count [12]: 87

Source: ChEMBL document CHEMBL4689842, “EUbOPEN Chemogenomics Library wave 1” (2021)
